# Bioassay records deposited in PubChem by several laboratories.
# In the library only some 1.4% were active in any assay of this set; here they are far more common.
# Rce1 inh: inhibitors of yeast Ras-converting enzyme. Q03530. yeast membranes, quenched prenylated peptide cleavage fluorescence. calls only. 290,000 compounds, 0.27% hits;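 active = fall in fluorescence gain of 50% or more versus controls, with final raw signal at or below 3038400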;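 also: plate controls were neutral control wells for no effect and wells lacking membranes for full effect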
# Fh CTSL1 inh: blocks F. hepatica cathepsin L1 in PFM18AAP counter-screen. 300,000 compounds, 0.49% hits. inhibition, % at 5.96 µM. AID 1906. recombinant F. hepatica cathepsin L1, Z-Leu-Arg-MCA fluorescence;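 active = inhibition above the mean of all tested compounds plus 3 SD, set per screening campaign, cut at about 17% in these data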;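 also: 0% = plate median of test compound wells and 100% = 1 µM Z-Phe-Ala-diazomethylketone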
# FXIIa inh 1536: blocks human coagulation factor XIIa protease activity. P00748. inhibition, % at 5 µM. 220,000 compounds, 0.3% hits. purified FXIIa, Boc-QGR-AMC fluorogenic substrate, 2 h; in the data active = inhibition above about 40%;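 also: 0% = enzyme with no compound and 100% = blank without enzyme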
# Target sequence (P00748 20-372 limits assumed): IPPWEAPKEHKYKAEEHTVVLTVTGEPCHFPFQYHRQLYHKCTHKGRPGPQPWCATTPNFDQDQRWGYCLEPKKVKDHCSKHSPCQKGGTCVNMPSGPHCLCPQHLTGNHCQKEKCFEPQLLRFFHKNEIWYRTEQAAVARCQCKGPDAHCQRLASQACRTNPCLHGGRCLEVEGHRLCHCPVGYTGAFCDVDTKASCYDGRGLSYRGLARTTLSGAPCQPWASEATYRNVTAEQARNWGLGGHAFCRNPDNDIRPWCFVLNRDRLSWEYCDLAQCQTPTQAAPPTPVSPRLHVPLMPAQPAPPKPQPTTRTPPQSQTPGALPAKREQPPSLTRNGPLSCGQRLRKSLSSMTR
# Target sequence (P00748 373-615 limits assumed): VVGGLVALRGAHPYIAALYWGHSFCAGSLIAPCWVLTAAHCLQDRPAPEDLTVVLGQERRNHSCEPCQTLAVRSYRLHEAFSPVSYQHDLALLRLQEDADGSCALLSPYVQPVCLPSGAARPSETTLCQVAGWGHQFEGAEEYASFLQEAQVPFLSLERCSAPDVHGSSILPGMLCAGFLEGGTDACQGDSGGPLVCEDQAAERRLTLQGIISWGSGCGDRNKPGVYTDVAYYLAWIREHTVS
# Thrombin inh: inhibitors of human thrombin; 220,000 compounds, 0.26% hits; alpha-thrombin, Boc-VPR-AMC fluorogenic substrate cleavage; P00734; inhibition, % at 5 µM;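 active = inhibition at or above 40%; inactive = inhibition below 40%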;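 also: 0% = enzyme with no compound and 100% = wells without enzyme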
#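 System – human alpha-thrombin protein · Reagent – Boc-VPR-AMC substrate, 15 µM final · Compound – 5 µM single dose in 0.2% DMSO · Schedule – reaction at room temperature · Technique – AMC fluorescence at 355 nm excitation and 460 nm emission · Read-out basis – % inhibition relative to enzyme controls and enzyme-free blanks · Control set – no-compound enzyme wells and no-enzyme blanks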
# FXIa inh: factor XIa (human) inhibition | purified FXIa, Boc-Glu-Ala-Arg-AMC fluorogenic substrate | inhibition, % at 5 µM | 220,000 compounds, 0.14% hits | P03951;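 active = inhibition of at least 40%; inactive = inhibition below 40%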;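 also: fluorescence of freed AMC excited at 355 nm; 0% = enzyme without compound and 100% = no enzyme blank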
# KLK5 inh: inhibitors of human kallikrein 5. Q9Y337. recombinant hK5, fluorogenic AMC substrate cleavage. inhibition, % at 5 µM. 210,000 compounds, 0.59% hits. AID 873;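 active = inhibition of 40% or more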;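 also: 0% = enzyme controls without compound and 100% = no-enzyme blanks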
# An asterisk follows results filed as active; i = inactive; ? = inconclusive; . = no result given; + = active, no number.
SMILES,Rce1 inh,Fh CTSL1 inh,FXIIa inh 1536,Thrombin inh,FXIa inh,KLK5 inh
COc1ccc(Oc2ccc3c(C(F)(F)F)cc(C(F)(F)F)nc3n2)cc1,i,0,17,4,-22,-18
COc1ccc(N2C(=O)C(Cl)=C(Nc3ccccc3O)C2=O)cc1,.,50*,17,5,11,14
COc1cc(CN(C(=O)c2ccco2)C2CCS(=O)(=O)C2)cc(OC)c1OC (stereo unspecified),i,2,.,.,.,.
Cc1nn(C)c(C)c1NC(=O)Nc1ccc(Cl)c(Cl)c1,i,20*,-9,-8,-5,-10
Cc1ccc(-c2nc(CN3CCCCC3)cc(CN3CCCCC3)c2O)cc1,+,2,6,-7,-3,-3
Cc1cc(NC(=O)COc2nnc(-c3ccccc3)c3ccccc23)no1,.,-1,23,13,7,58*
NC(=O)COc1c(-c2ccccc2)oc2ccccc2c1=O,i,-1,16,3,8,46*
c1coc(-c2nc(-c3ccco3)c(-c3ccco3)nc2-c2ccco2)c1,.,2,-8,32,25,71*
C[C@@H](NC(=O)/C(C#N)=C/c1ccc(O)c(O)c1)c1ccccc1,.,-2,.,.,.,.
Cc1ccc(NC2CC(=O)N(c3cccc([N+](=O)[O-])c3)C2=O)cc1 (stereo unspecified),i,-8,5,-1,-4,-1
Cc1ccccc1NC(=O)C(=O)Nc1ccccc1C,i,-3,6,-1,14,2
O=C(NN1C(=O)c2ccccc2C1=O)c1ccncc1,i,0,7,-1,0,3
O=C(O)c1cc(Sc2ccc(Br)cc2)nc2ccccc12,i,.,37,3,31,43*
O=C(CNC(=O)c1ccco1)OCc1ccc(Br)cc1,i,-4,.,.,.,.
Cc1cc(C)n(C(=O)CNc2cccc(Cl)c2C)n1,i,6,44*,5,5,46*
O=C(Nc1ccccc1C(=O)NCCCN1CCOCC1)c1cccc([N+](=O)[O-])c1,i,18*,.,.,.,.
N/C(CSc1ccc(Cl)cc1)=N\NC(=O)c1ccncc1,i,20*,-6,3,-4,-18
Cc1ccc(S(=O)(=O)/C(=C/Cl)NC(=O)c2ccccc2)cc1,i,97*,14,-3,5,-11
Cc1ccc(OCCOCCN2CCN(C)CC2)c([N+](=O)[O-])c1,i,18*,9,-9,6,5
O=C(O)c1ccc(N/C(=N\S(=O)(=O)c2ccc(Cl)cc2)c2ccccc2)cc1,i,5,64*,15,44*,20
COc1cccc(N2C(=O)N(c3ccccc3)C3CS(=O)(=O)CC32)c1 (stereo unspecified),i,5,14,3,4,-13
N/C(=N\OS(=O)(=O)c1ccccc1)c1ccncc1,i,33*,15,0,-4,5
Cc1cccc(OCC(=O)N/N=C/c2ccccc2C(=O)O)c1,i,-2,26,34,43*,42*
COc1ccc(C)cc1NC(=O)CN1C(=O)COc2ccc(S(=O)(=O)N3CCOCC3)cc21,+,-2,.,.,.,.
COC(=O)C1=CN(CC2CCCO2)C=C(C(=O)OC)C1c1cccc(O)c1 (stereo unspecified),+,0,-11,-26,-12,-6
SMILES,Rce1 inh,Fh CTSL1 inh,FXIIa inh 1536,Thrombin inh,FXIa inh,KLK5 inh
Cc1ccc2c(c1)c1c3n2CCN(C(=O)CCl)C3CCC1 (stereo unspecified),i,39*,.,.,.,.
Cc1cc(=O)[nH]c(SCC(=O)NCC2CCCO2)n1 (stereo unspecified),i,-4,2,42*,-7,-3
CNC1=C(N(C(C)=O)c2ccc(Br)cc2)C(=O)c2ccccc2C1=O,i,33*,2,-8,-2,-12
O=C(CNC(=O)c1ccncc1)N/N=C/c1ccccc1[N+](=O)[O-],i,-4,0,1,-9,4
COC(=O)C1=C(C)N(C)C(C)=C(C(=O)OC)C1c1ccc(C(=O)OC)cc1,.,0,16,1,4,4
O=C1c2ccccc2C(=O)N1CCCCSc1nc2ccccc2c(=O)n1CCCN1CCOCC1,i,1,8,0,3,8
Cc1ccc2c(c1)C(O)(CC(=O)/C=C/C=C/c1ccccc1)C(=O)N2 (stereo unspecified),i,21*,16,10,7,3
COc1ccc(C)cc1NC(=O)COC(=O)C1CCN(C(=O)c2ccc(Cl)cc2)CC1,i,2,26,27,49*,28
O=C(NCc1cccnc1)c1ccc(Br)o1,i,-3,.,.,.,.
CCOc1ccc(N2C(=O)CC(Sc3ccccc3C(=O)O)C2=O)c([N+](=O)[O-])c1 (stereo unspecified),i,-4,8,-2,-2,-2
N#CC1(c2ccccc2)CCN(S(=O)(=O)c2ccc(OC(F)(F)F)cc2)CC1,i,0,.,.,.,.
CC(=O)Nc1cccc(C(=O)N/N=C/c2ccc(C)o2)c1,i,-4,1,-7,-3,2
O=C(NC1CCCC1)C(c1ccc(F)cc1)N(Cc1ccc(F)cc1)C(=O)CCl (stereo unspecified),i,51*,5,-4,-2,-25
Cc1cnc(C(=O)OC(C(=O)Nc2cc(C(F)(F)F)ccc2Cl)c2ccccc2)cn1 (stereo unspecified),i,-27,.,.,.,.
O=C(CNc1cccc(C(F)(F)F)c1)N/N=C/C1CCCCC1,i,4,17,3,9,-18
COc1ccc(/C=C(\C#N)C(=O)NCc2cccnc2)cc1OC,.,1,3,-10,-3,2
CCOC(=O)N1CCN(C(=O)COC(=O)c2oc3ccc(OC)cc3c2C)CC1,i,-4,.,.,.,.
COc1ccc2c(c1)c1ncn(CCN3CCNCC3)c(=O)c1n2C,?,-1,-9,-1,26,-15
CCOC(=O)Cn1nc(C)c(NC(=O)COc2ccccc2[N+](=O)[O-])c1C,i,-8,-5,-8,-3,-6
C=CCn1c(=O)c2c(nc(-n3nc(C)cc3C)n2C)n(C)c1=O,i,.,.,.,.,.
c1ccc(Cc2nnc3sc(-c4ccncc4)nn23)cc1,i,-5,5,-4,-1,2
CCN(CC)Cc1c(O)ccc2c(=O)c(-c3ccccc3Cl)coc12,i,1,.,.,.,.
COc1ccc(/C=N/NC(=O)CCn2cnc3ccccc32)cc1,i,-2,40*,10,41*,41*
Cc1c(C(=O)N(Cc2ccccc2)Cc2cccs2)cnn1-c1ccc(Cl)cc1,i,-4,107*,9,21,44*
CCOc1ccc(N(CC(=O)N2CCN(C(=O)CN(c3ccc(OCC)cc3)S(C)(=O)=O)CC2)S(C)(=O)=O)cc1,i,0,.,.,.,.
